An excerpt weighted towards active compounds, which were near 3.8% of everything screened.
HSF-1 act = increases HSF-1 driven luciferase reporter signal; NIH3T3-HGL HSF-1 luciferase reporter, MG132, 8 h; 100% = twice DMSO control signal; activation, % at 9 µM; actives 1.7% (n = 300,000);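 active = mean replicate activation of at least 50% with a set share of replicates each reaching 50%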
HSP90 refold inh = blocks HSP90-mediated luciferase refolding in reticulocyte lysate; Rabbit reticulocyte lysate, luciferase refolding luminescence, 3 h; inhibition, % at 5.6 µM; actives 0.91% (n = 290,000);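 active = inhibition above the screen-wide mean plus 3 SD, computed separately per campaign, cut at about 16% in these data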;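 note: inhibitors lower the luminescence because luciferase stays unfolded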
Lipid droplet = hepatic lipid droplet formation modulation; AML12 mouse hepatocytes, oleate lipid droplets, BODIPY imaging; inhibition, % at 6.5 µM; actives 0.4% (n = 240,000);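 active = lipid droplet intensity inhibited by at least 50%, with more than 500 cells counted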
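Assay system: AML12 mouse liver cells | Compound dosing: One dose, 6.5 µM compound | Read-out basis: Droplet intensity reduction, % inhibition | Measured by: Fluorescence imaging, 20x objective, two fields per well | Schedule: Overnight treatment with compound plus oleate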
HCV NS3 hel inh = HCV NS3 helicase inhibition | NS3 helicase DNA unwinding, Cy5 molecular beacon fluorescence | inhibition, % at 10.9 µM | actives 0.56% (n = 290,000) | AID 1800;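 active = inhibition above the mean of all tested compounds plus 3 SD, set per campaign, cut at about 35% in these data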
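System: Hepatitis C virus NS3 helicase domain fragment enzyme | Reagent: Annealed dual-labelled DNA beacon duplex, ATP-started | Compound dosing: 10.9 µM single point, 0.8% DMSO | Incubation: 1 h reaction at 25 °C, ATP-initiated | Technique: Cy5 fluorescence | Evaluation: Percent inhibition from t60/t0 fluorescence ratio | Benchmarks: Low DMSO, high thioflavine S at 110 µM | Replication: Singlicate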
HSF1 inhib = HSF1 inhibition; actives 0.77% (n = 300,000); NIH3T3-HGL HSE-luciferase, MG132-induced, luminescence 8 h; stronger effect = lower value; activity change, negative = inhibition, % at 7.5 µM (by protocol); AID 2098;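 active = more than half of replicate wells show activity change below -50%, luminescence cut by over half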;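 note: luciferase reports HSF-1 transcriptional activity via heat shock element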
NS3 helicase cf = confirmation of Hepatitis C virus NS3 helicase inhibitors | shares compounds with HCV NS3 hel inh | NS3 helicase DNA unwinding, Cy5 molecular beacon fluorescence | inhibition, % at 10.9 µM | actives 31% (n = 1,600) | AID 1943;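 active = inhibition above the mean of all tested compounds plus 3 SD, cutoff set per campaign, cut at about 36% in these data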
DNA FID counter = counter-screen for HCV NS3 helicase inhibitors: DNA intercalator displacement; shares compounds with HCV NS3 hel inh; DNA fluorescent intercalator displacement, fluorescence; inhibition, % at 7.9 µM; actives 4% (n = 1,600); AID 1945; in the data active = inhibition above about 37%;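 note: higher means more displacement of ethidium bromide from the DNA hairpin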
DNA FID DR = DNA intercalator displacement in dose response | shares compounds with HCV NS3 hel inh | 120 tested, under 10 active | fluorescent intercalator displacement from DNA, fluorescence | AID 2172 | IC50, µM; call rule not given here
Of the large screens only hits and unclear results are named; the others gave an inactive call (follow-up assays come after a bar, where shown).

CCOC(=O)c1c(NC(=O)/C=C/C(=O)O)sc(C)c1-c1ccc(C(C)(C)C)cc1	none
O=C(O)CCCNc1cc(N2CCN(C(=O)c3ccco3)CC2)c2noc3c2c1C(=O)c1ccccc1-3	HCV NS3 hel inh 37 | NS3 helicase cf 72 | DNA FID counter inactive
CC(=C\c1ccco1)/C=C1/SC(=S)N(CC(=O)O)C1=O	HCV NS3 hel inh 45 | NS3 helicase cf inactive | DNA FID counter inactive
O=C1C(=O)N(c2ccc(O)cc2)C(c2ccccc2[N+](=O)[O-])/C1=C(\O)c1ccccc1 (centres undefined)	none
CCCc1nc(SCC(=O)O)c2sc(=S)n(-c3ccccc3)c2n1	HCV NS3 hel inh 36.8 | NS3 helicase cf inactive | DNA FID counter inactive
Cc1ccc(C(=O)C2=C(O)C(=O)N(c3ncccn3)C2c2ccccc2F)o1 (centres undefined)	none
CC(=O)c1ccc(N2CCN(C(=O)Nc3cccc(F)c3)CC2)cc1	none
CCOC(=O)C1=C(N)N2C(=O)C(C)SC2=C(C(=O)OCC)C1c1ccc(O)cc1 (centres undefined)	HCV NS3 hel inh 39 | NS3 helicase cf inactive | DNA FID counter inactive
CC1(C)Cc2nc3sc(C(=O)O)c(N)c3cc2CS1	HCV NS3 hel inh 47.5 | NS3 helicase cf inactive | DNA FID counter inactive
CN(CC(=O)Nc1cccc(F)c1)C(=O)c1cc([N+](=O)[O-])ccc1N1CCCCC1	none (no result: HSP90 refold inh, Lipid droplet, HCV NS3 hel inh)
Cc1cc(C)nc(NS(=O)(=O)c2ccc(NC(=O)c3ccc(N4C(=O)CCC4=O)cc3)cc2)n1	HCV NS3 hel inh 60.1 | NS3 helicase cf inactive | DNA FID counter inactive
COc1cccc(CNC(=O)Cn2ncc3c(=O)oc4ccccc4c32)c1	none
CCc1nnc(NC(=O)c2cc(-c3ccco3)nc3ccccc23)s1	HCV NS3 hel inh 37.6 | NS3 helicase cf inactive | DNA FID counter inactive
CCOC(=O)c1c(NC(=O)C2C3C=CC(C3)C2C(=O)O)sc2c1CCC(C)C2 (centres undefined)	HCV NS3 hel inh 37 | NS3 helicase cf 75 | DNA FID counter inactive
CCc1ccc(NC(=O)Nc2cccs2)cc1	HCV NS3 hel inh 43.9 (no result: Lipid droplet) | NS3 helicase cf inactive | DNA FID counter inactive
O=[N+]([O-])c1c(Nc2ccccc2O)cc(Cl)c2nonc12	HSF-1 act 207, HCV NS3 hel inh 38 | NS3 helicase cf inactive | DNA FID counter inactive
CCc1sc(C(C2C(=O)CC(C)(C)CC2=O)C2C(=O)CC(C)(C)CC2=O)cc1[N+](=O)[O-]	HCV NS3 hel inh 59 | NS3 helicase cf 68 | DNA FID counter inactive
Cc1cc(C)n2cc(CSc3ccc(Cl)cc3)nc2n1	none
Cc1cccc(NC(=O)[C@@H]2CCCN2C(=O)OC(C)(C)C)c1	none
CCOC(=O)c1c(-c2ccccc2)csc1N1C(=O)Nc2ccccc2N1O	HCV NS3 hel inh 47 | NS3 helicase cf 72 | DNA FID counter inactive
O=C(N/N=C(\c1ccccc1)c1cccnc1)c1cc(O)ccc1O	none
COc1ccc(OCC(=O)Nc2ccc3c(c2)nc(CCn2ccccc2=O)n3C)cc1	HSF-1 act 52, HCV NS3 hel inh 45 | NS3 helicase cf inactive | DNA FID counter inactive
O=C(NCc1ccccn1)c1ccc(NS(=O)(=O)c2ccccc2)cc1	none
COc1cc(/C=c2\s/c(=C(/C#N)C(=O)N3CCCC3)n(-c3ccccc3)c2=O)ccc1O	none (no result: HSF-1 act, Lipid droplet, HSF1 inhib)
Clc1ccc(C2Nc3cccc4cccc(c34)N2)cc1Cl	HCV NS3 hel inh 59 | NS3 helicase cf inactive | DNA FID counter inactive
COc1ccc(C2=NN(c3nc4ccccc4s3)C(=O)/C2=C\N(C)C)cc1	HCV NS3 hel inh 46.6 | NS3 helicase cf inactive | DNA FID counter inactive
COc1ccc(C(=O)NCCONC(=O)c2ccc(OC)cc2)cc1	none
COc1ccccc1NCC(=O)NNCC(=O)Nc1ccc(F)c(Cl)c1	none
COc1cc(/C=N\Nc2nc3ccccc3o2)cc(OC)c1OC	none
Cc1cc(C)cc(N(C(=O)c2ccccn2)C(C(=O)NC2CCCCC2)c2ccncc2)c1 (centres undefined)	none
Cc1cccc2nc(-c3ccco3)c(Nc3ccc4c(c3)OCO4)n12	HCV NS3 hel inh 40 | NS3 helicase cf inactive | DNA FID counter inactive
Cc1ccc(NC(=O)c2cc(NC(=O)c3ccco3)ccc2N2CCCCC2)cc1	none (no result: Lipid droplet)
Cc1ccc(-n2nnnc2SCc2ccc(C(=O)O)cc2)cc1C	HCV NS3 hel inh 37 | NS3 helicase cf inactive | DNA FID counter inactive
Cn1c(=O)cc(OCC(=O)NC2CCCCC2)c2ccccc21	none
O=C(COC(=O)/C=C/c1ccco1)Nc1cccc([N+](=O)[O-])c1	HCV NS3 hel inh 38 | NS3 helicase cf inactive | DNA FID counter inactive
O=C(CCN1C(=O)c2ccccc2S1(=O)=O)Nc1cc(Cl)ccc1Cl	none (no result: HSP90 refold inh, Lipid droplet, HCV NS3 hel inh)
O=C(OCC(=O)N1CCCC1)c1cc(Cl)ccc1[N+](=O)[O-]	none
COCCNC(=O)c1c[nH]n2c(=O)cc(C3CCN(C(=O)OC(C)(C)C)CC3)nc12	HCV NS3 hel inh 41.3 (no result: Lipid droplet) | NS3 helicase cf inactive | DNA FID counter inactive
O=C(NC1=NN(c2ccccc2)CC1)Nc1ccccc1F	none
COCCCn1c(=O)/c(=C\c2ccccc2OC(C)C)s/c1=C(/C#N)C(=O)Nc1ccc(C(=O)O)cc1	HCV NS3 hel inh 50 | NS3 helicase cf 58 | DNA FID counter inactive
CN(C)c1ccc(C=Nc2ccc(N(C)C)cc2)cc1	HCV NS3 hel inh 37 | NS3 helicase cf inactive | DNA FID counter inactive
CSc1ccc(Cl)c(C(=O)N(C)CC(=O)Nc2ccc(N3CCOCC3)cc2)c1	none (no result: HSP90 refold inh, Lipid droplet, HCV NS3 hel inh)
COc1ccc(CCNC(=O)c2cc3c(=O)n4cccc(C)c4nc3n(Cc3ccco3)c2=N)cc1OC	HSF-1 act 99.3, HCV NS3 hel inh 38.0 | NS3 helicase cf inactive | DNA FID counter inactive
CCOc1ccc(S(=O)(=O)NN2Cc3ccccc3C2=N)cc1	none
CN1CCN(C(c2ccc(Cl)cc2)c2cc(Cl)c3cccnc3c2O)CC1 (centres undefined)	HSF-1 act 79.2, HCV NS3 hel inh 46.2 | NS3 helicase cf inactive | DNA FID counter 57.9
COc1ccc(/C=N/NC(=O)c2cccc(NC(=O)c3ccccc3Cl)c2)cc1	HCV NS3 hel inh 61 | NS3 helicase cf inactive | DNA FID counter inactive
CSCCC(NC(=O)c1cccc(C)c1)C(=O)Nc1sccc1C(N)=O (centres undefined)	HCV NS3 hel inh 41.0 | NS3 helicase cf inactive | DNA FID counter inactive

Screening data from PubChem BioAssay.
